Assay [1] deals with Hepatitis B virus. Briefly: Inhibition of HBV replication with RT A200V substitution from Lamivudine refractory patient transfected into HepG2 cells. In kind it is functional, organism-based. Put shortly: (§1)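 HepG2 cells bulk-transfected with full-length HBV phenotyping plasmids cloned from patient isolates, then seeded into wells with compound titration. DMSO vehicle controls and cloned lab wild-type HBV run in parallel each experiment. At 5 days posttransfection, released virions stripped with Nonidet P-40, captured from medium with anti-HBV core antibody, and extracellular replicated virus quantitated. EC50 = concentration giving 50% inhibition.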

The subject of assay [2] is Hepatitis B virus. As to the kind of experiment: Inhibition of HBV replication with RT A200V substitution and M204I background from Lamivudine refractory patient transfected into HepG2 cells. In kind it is functional, organism-based. A digest of the protocol: as §1
The subject of assay [3] is Hepatitis B virus. As to the kind of experiment: Inhibition of HBV replication with RT A200V substitution and L180M, M204I background from Lamivudine refractory patient transfected into HepG2 cells. In kind it is functional, organism-based. A digest of the protocol: as §1
Assay [4] deals with Hepatitis B virus. Briefly: Inhibition of HBV replication with RT L80V substitution and L180M, M204V background from Lamivudine refractory patient transfected into HepG2 cells. In kind it is functional, organism-based. Put shortly:
as §1

Assay [5] has as its system Hepatitis B virus. Briefly: Inhibition of HBV replication with RT V27A substitution and L180M, M204V background from Lamivudine refractory patient transfected into HepG2 cells. In kind it is functional. Put shortly: as §1
The subject of assay [6] is Hepatitis B virus. Briefly: Inhibition of HBV replication with RT I53F substitution and V173F, L180M, M204V background from Lamivudine refractory patient transfected into HepG2 cells. In kind it is functional, organism-based. Put shortly: as §1
Assay [7] concerns Hepatitis B virus. Briefly: Inhibition of HBV replication with RT S78T substitution from Lamivudine refractory patient transfected into HepG2 cells. In kind it is functional, organism-based. A digest of the protocol:
as §1

The subject of assay [8] is Hepatitis B virus. Briefly: Inhibition of HBV replication with RT L80I substitution and L180M, M204I background from Lamivudine refractory patient transfected into HepG2 cells. In kind it is functional, organism-based. A digest of the protocol:
as §1

Assay [9] concerns Hepatitis B virus. As to the kind of experiment: Inhibition of HBV replication with RT K168E substitution and M204I background from Lamivudine refractory patient transfected into HepG2 cells. In kind it is functional. Put shortly:
as §1

The test system of assay [10] is Hepatitis B virus. As to the kind of experiment: Inhibition of HBV replication with RT A181T substitution and V173L, L180M, M204V background from Lamivudine refractory patient transfected into HepG2 cells.
In assay [11] the test system is Hepatitis B virus. As to the kind of experiment: Inhibition of HBV replication with RT C188S substitution and L80I, L180T, M204V background from Lamivudine refractory patient transfected into HepG2 cells. In kind it is functional, organism-based. Put shortly:
as §1

In assay [12] the test system is Hepatitis B virus. As to the kind of experiment: Inhibition of HBV replication with RT V224A substitution and V173L, L180M, M204V background from Lamivudine refractory patient transfected into HepG2 cells. In kind it is functional. Put shortly:
as §1

For assay [13], the system named is Hepatitis B virus. Briefly: Inhibition of HBV replication with RT L228P substitution and M204I background from Lamivudine refractory patient transfected into HepG2 cells. In kind it is functional. Put shortly:
as §1

Assay [14] deals with Hepatitis B virus. As to the kind of experiment: Inhibition of HBV replication with RT L229W substitution and L180M, M204V background from Lamivudine refractory patient transfected into HepG2 cells. In kind it is functional, organism-based. Put shortly:
as §1

Assay [15] deals with Hepatitis B virus. As to the kind of experiment: Inhibition of HBV replication with RT D263G substitution from Lamivudine refractory patient transfected into HepG2 cells. In kind it is functional, organism-based. Put shortly: as §1
Assay [16] deals with Hepatitis B virus. As to the kind of experiment: Inhibition of HBV replication with RT Q267Stop substitution and L180M, M204V background from Lamivudine refractory patient transfected into HepG2 cells. In kind it is functional. Put shortly:
as §1

Assay [17] deals with Hepatitis B virus. Briefly: Inhibition of HBV replication with RT G295S substitution and L80I, M204I background from Lamivudine refractory patient transfected into HepG2 cells. In kind it is functional. Put shortly: as §1
The subject of assay [18] is Hepatitis B virus. As to the kind of experiment: Inhibition of HBV replication with RT M309L substitution from Lamivudine refractory patient transfected into HepG2 cells. In kind it is functional, organism-based. Put shortly:
as §1

In the case of `C=C1[C@H](CO)[C@@H](O)C[C@@H]1n1cnc2c(=O)[nH]c(N)nc21.O` [ENTECAVIR], the EC50 (in general, the concentration giving half of the maximal effect) with Hepatitis B virus [1] was found to be 7.6 nM; with Hepatitis B virus [2], 33 nM; in the assay on Hepatitis B virus [3], 10.2 nM; with Hepatitis B virus [4] it was 11 nM; with Hepatitis B virus [6], 22.3 nM; in the assay on Hepatitis B virus [7], 2.4 nM. Moreover, the EC50 was 45.3 nM with Hepatitis B virus [8]; 14.2 nM in the assay on Hepatitis B virus [10]; 31.2 nM in the assay with Hepatitis B virus [11]; 32.9 nM with Hepatitis B virus [14]; 5.8 nM in the assay with Hepatitis B virus [15]; 4 nM in the assay with Hepatitis B virus [18]. Moreover, the Inhibition with Hepatitis B virus [5], in the assay with Hepatitis B virus [9], in the assay with Hepatitis B virus [12], in the assay with Hepatitis B virus [13], with Hepatitis B virus [16] and with Hepatitis B virus [17] was less than 10% throughout.

Source of the values: ChEMBL document CHEMBL1142075, “Two-year assessment of entecavir resistance in Lamivudine-refractory hepatitis B virus patients reveals different clinical outcomes depending on the resistance substitutions present” (Antimicrob Agents Chemother, 2007).
